Results taken from ChEMBL document CHEMBL5038571, “Design and Synthesis of EZH2-Based PROTACs to Degrade the PRC2 Complex for Targeting the Noncatalytic Activity of EZH2” (J Med Chem, 2021).
The source made the active and inactive calls. The calls are words filed in the database; no cut-off is given here.

Assays:
[1] = target: T1, Protein cereblon/Histone-lysine N-methyltransferase EZH2 (Homo sapiens) (UniProt Q15910+Q96SW2); assay: PROTAC activity at CRBN E3 ligase/EZH2 in PRC2 complex in human WSUDLCL2 cells assessed as reduction in H3K27me3 level at 1 uM incubated for 48 hrs by Western blot analysis; format: cell-based
Procedure, shortened: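 WSU-DLCL-2 cells treated 48 h (1 μM for the single-concentration screen), lysed; SDS-PAGE, nitrocellulose transfer, 5% milk block, primary antibody 4 °C overnight, chemiluminescence. Bands quantified by densitometry, normalized to GAPDH, expressed relative to DMSO-treated cells; mean ± SD of three independent experiments, t-test.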

[2] = target: Histone-lysine N-methyltransferase EZH2 (Homo sapiens, UniProt Q15910); format: cell-based, Sf9
NCI-H1299 [3] = assay: Downregulation of CENPK mRNA expression in human NCI-H1299 cells at 10 uM incubated for 48 hrs by qRT-PCR analysis; format: functional, cell-based
Procedure, shortened: (§1)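 Cells treated 48 h. Total RNA extracted with Trizol, reverse-transcribed, and SYBR RT-qPCR run: 95 °C 30 s, then 40 cycles of 95 °C 6 s and 60 °C 20 s. mRNA normalized to the DMSO-treated group. Mean SD of three independent experiments, t-test versus DMSO.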

WSUDLCL2 = assay: Antiproliferative activity against human WSUDLCL2 cells harboring EZH2-Y641F mutant assessed as inhibition of cell growth at 10 uM incubated for 9 days by optical microscopic analysis; format: functional, cell-based; conditions: time 9.0 day
Procedure, shortened: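 WSU-DLCL-2 cells seeded at 5 × 10³ per well, incubated 24 h, then exposed to 10 μM compound for 9 days with medium refreshed. Cells photographed and counted on days 1, 3, 5, 7 and 9. Mean SD of three independent experiments, t-test versus DMSO.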

A549 [4] = assay: Downregulation of […] mRNA expression in human A549 cells at 10 uM incubated for 48 hrs by qRT-PCR analysis; format: functional, cell-based; procedure, shortened: as §1
A549 [5] = assay: Downregulation of ARL6IP mRNA expression in human A549 cells at 10 uM incubated for 48 hrs by qRT-PCR analysis; format: functional, cell-based; procedure, shortened: as §1
A549 [6] = assay: Downregulation of CEP76 mRNA expression in human A549 cells at 10 uM incubated for 48 hrs by qRT-PCR analysis; format: functional, cell-based; procedure, shortened: as §1
A549 [7] = assay: Downregulation of CENPK mRNA expression in human A549 cells at 10 uM incubated for 48 hrs by qRT-PCR analysis; format: functional, cell-based; procedure, shortened: as §1
A549 [8] = assay: Downregulation of CHEK1 mRNA expression in human A549 cells at 10 uM incubated for 48 hrs by qRT-PCR analysis; format: functional, cell-based; procedure, shortened: as §1
A549 [9] = assay: Downregulation of TACC3 mRNA expression in human A549 cells at 10 uM incubated for 48 hrs by qRT-PCR analysis; format: functional, cell-based; procedure, shortened: as §1
NCI-H1299 [10] = assay: Downregulation of […] mRNA expression in human NCI-H1299 cells at 10 uM incubated for 48 hrs by qRT-PCR analysis; format: functional, cell-based; procedure, shortened: as §1
NCI-H1299 [11] = assay: Downregulation of ARL6IP mRNA expression in human NCI-H1299 cells at 10 uM incubated for 48 hrs by qRT-PCR analysis; format: functional, cell-based; procedure, shortened: as §1
NCI-H1299 [12] = assay: Downregulation of CEP76 mRNA expression in human NCI-H1299 cells at 10 uM incubated for 48 hrs by qRT-PCR analysis; format: functional, cell-based; procedure, shortened: as §1
NCI-H1299 [13] = assay: Downregulation of CHEK1 mRNA expression in human NCI-H1299 cells at 10 uM incubated for 48 hrs by qRT-PCR analysis; format: functional, cell-based; procedure, shortened: as §1
NCI-H1299 [14] = assay: Downregulation of TACC3 mRNA expression in human NCI-H1299 cells at 10 uM incubated for 48 hrs by qRT-PCR analysis; format: functional, cell-based; procedure, shortened: as §1
MDA-MB-468 [15] = assay: Downregulation of […] mRNA expression in human MDA-MB-468 cells at 10 uM incubated for 48 hrs by qRT-PCR analysis; format: functional, cell-based; procedure, shortened: as §1
MDA-MB-468 [16] = assay: Downregulation of ARL6IP mRNA expression in human MDA-MB-468 cells at 10 uM incubated for 48 hrs by qRT-PCR analysis; format: functional, cell-based; procedure, shortened: as §1
MDA-MB-468 [17] = assay: Downregulation of CEP76 mRNA expression in human MDA-MB-468 cells at 10 uM incubated for 48 hrs by qRT-PCR analysis; format: functional, cell-based; procedure, shortened: as §1
MDA-MB-468 [18] = assay: Downregulation of CHEK1 mRNA expression in human MDA-MB-468 cells at 10 uM incubated for 48 hrs by qRT-PCR analysis; format: functional, cell-based; procedure, shortened: as §1
MDA-MB-468 [19] = assay: Downregulation of TACC3 mRNA expression in human MDA-MB-468 cells at 10 uM incubated for 48 hrs by qRT-PCR analysis; format: functional, cell-based; procedure, shortened: as §1
A549 [20] = assay: Antiproliferative activity against human A549 cells harboring SWI/SNF mutant assessed as inhibition of cell growth at 10 uM treated for 9 days by optical microscopic analysis; format: functional, cell-based; conditions: time 9.0 day
Procedure, shortened: (§2)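 Cells seeded at 5 × 10³ per well, grown 24 h, then exposed to compound at 10 μM for 9 days with medium refreshed. Cells were photographed and counted on days 1, 3, 5, 7 and 9. For lines 1-2, EZH2-targeting or control shRNA was induced in the cells. Mean SD of three independent experiments; t-test against control.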

NCI-H1299 [21] = assay: Antiproliferative activity against human NCI-H1299 cells harboring SWI/SNF mutant assessed as inhibition of cell growth at 10 uM treated for 9 days by optical microscopic analysis; format: functional, cell-based; conditions: time 9.0 day; procedure, shortened: as §2
MDA-MB-468 [22] = assay: Downregulation of CENPK mRNA expression in human MDA-MB-468 cells at 10 uM incubated for 48 hrs by qRT-PCR analysis; format: functional, cell-based; procedure, shortened: as §1
[23] = target: T1, Protein cereblon/Histone-lysine N-methyltransferase EZH2 (Homo sapiens); assay: PROTAC activity at CRBN E3 ligase/EZH2 in PRC2 complex in human WSUDLCL2 cells assessed as reduction in EZH2 level at 2.5 uM measured after 48 hrs by Western blot analysis; format: cell-based
Procedure, shortened: (§3)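 WSU-DLCL-2 cells exposed 48 h to PROTAC or control analogues at 2.5 μM, with thalidomide and EPZ6438 at 10 μM; PRC2 subunit levels then read by western blot.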

[24] = target: T1, Protein cereblon/Histone-lysine N-methyltransferase EZH2 (Homo sapiens); assay: PROTAC activity at CRBN E3 ligase/EZH2 in PRC2 complex in human WSUDLCL2 cells assessed as reduction in SUZ12 level at 2.5 uM measured after 48 hrs by Western blot analysis; format: cell-based; procedure, shortened: as §3
[25] = target: T1, Protein cereblon/Histone-lysine N-methyltransferase EZH2 (Homo sapiens); assay: PROTAC activity at CRBN E3 ligase/EZH2 in PRC2 complex in human WSUDLCL2 cells assessed as reduction in EED level at 2.5 uM measured after 48 hrs by Western blot analysis; format: cell-based; procedure, shortened: as §3
[26] = target: T1, Protein cereblon/Histone-lysine N-methyltransferase EZH2 (Homo sapiens); assay: PROTAC activity at CRBN E3 ligase/EZH2 in PRC2 complex in human WSUDLCL2 cells assessed as reduction in RbAp48 level at 2.5 uM measured after 48 hrs by Western blot analysis; format: cell-based; procedure, shortened: as §3

T1 sequence (Q15910 whole entry, looked up): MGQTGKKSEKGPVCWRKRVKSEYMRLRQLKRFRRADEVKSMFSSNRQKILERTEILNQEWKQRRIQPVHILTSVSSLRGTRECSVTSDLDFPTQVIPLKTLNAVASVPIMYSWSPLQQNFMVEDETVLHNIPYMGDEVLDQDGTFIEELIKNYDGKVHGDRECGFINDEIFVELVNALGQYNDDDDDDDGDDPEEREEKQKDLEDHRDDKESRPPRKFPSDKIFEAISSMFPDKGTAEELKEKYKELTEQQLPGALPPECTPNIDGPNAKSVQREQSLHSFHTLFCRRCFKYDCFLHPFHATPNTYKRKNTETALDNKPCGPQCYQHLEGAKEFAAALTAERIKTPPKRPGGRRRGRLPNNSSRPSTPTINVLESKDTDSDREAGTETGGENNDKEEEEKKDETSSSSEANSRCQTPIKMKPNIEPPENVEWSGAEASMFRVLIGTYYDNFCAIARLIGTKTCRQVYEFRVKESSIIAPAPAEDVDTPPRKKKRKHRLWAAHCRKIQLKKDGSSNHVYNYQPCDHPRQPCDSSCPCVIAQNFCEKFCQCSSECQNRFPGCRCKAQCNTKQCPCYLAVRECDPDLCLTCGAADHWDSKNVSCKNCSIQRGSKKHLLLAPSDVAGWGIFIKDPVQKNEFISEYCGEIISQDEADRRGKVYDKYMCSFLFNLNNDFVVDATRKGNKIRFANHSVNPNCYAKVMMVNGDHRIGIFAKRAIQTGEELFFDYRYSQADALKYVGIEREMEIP
T1 sequence (Q96SW2 whole entry, looked up): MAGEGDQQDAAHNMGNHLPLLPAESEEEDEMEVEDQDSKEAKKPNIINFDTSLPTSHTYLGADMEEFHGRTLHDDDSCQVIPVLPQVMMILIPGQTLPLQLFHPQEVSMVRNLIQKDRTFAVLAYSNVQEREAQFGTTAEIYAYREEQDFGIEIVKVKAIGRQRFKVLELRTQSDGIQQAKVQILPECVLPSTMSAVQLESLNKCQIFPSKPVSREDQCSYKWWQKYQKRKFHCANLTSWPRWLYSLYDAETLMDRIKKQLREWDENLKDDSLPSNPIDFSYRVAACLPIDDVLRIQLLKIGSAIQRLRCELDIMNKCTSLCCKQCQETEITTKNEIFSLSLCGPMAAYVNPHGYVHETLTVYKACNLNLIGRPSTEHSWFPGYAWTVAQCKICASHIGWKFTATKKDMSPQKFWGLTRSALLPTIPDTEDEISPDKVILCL
Sequence of Histone-lysine N-methyltransferase EZH2 (Q15910 whole entry): as the sequence (Q15910 whole entry, looked up) above

CC[C@H](C)n1cc(C)c2c(C(=O)NCc3c(C)cc(C)[nH]c3=O)cc(-c3ccc(N4CCN(CCCCCCCCCCCOc5cccc6c5C(=O)N(C5CCC(=O)NC5=O)C6=O)CC4)nc3)cc21 (some centres not stated)
Activity [1]: Active | IC50 [2]: 165 nM

CCN(c1cc(-c2ccc(CN3CCN(CCCCOc4cccc5c4C(=O)N(C4CCC(=O)NC4=O)C5=O)CC3)cc2)cc(C(=O)NCc2c(C)cc(C)[nH]c2=O)c1C)C1CCOCC1 (configuration not stated)
Activity [1]: Active | IC50 [2]: 3.7 nM

CC[C@H](C)n1cc(C)c2c(C(=O)NCc3c(C)cc(C)[nH]c3=O)cc(-c3ccc(N4CCN(CCCCCCCCCCOc5cccc6c5C(=O)N(C5CCC(=O)NC5=O)C6=O)CC4)nc3)cc21 (some centres not stated)
Activity [1]: Active | IC50 [2]: 144 nM

CC[C@H](C)n1cc(C)c2c(C(=O)NCc3c(C)cc(C)[nH]c3=O)cc(-c3ccc(N4CCN(CCCCCOc5cccc6c5C(=O)N(C5CCC(=O)NC5=O)C6=O)CC4)nc3)cc21 (some centres not stated)
IC50 [2]: 5.8 nM

CCN(c1cc(-c2ccc(CN3CCOCC3)cc2)cc(C(=O)NCc2c(C)cc(C)[nH]c2=O)c1C)C1CCOCC1
Activity (NCI-H1299 [3]): inactive | Activity (WSUDLCL2): Active | Activity (A549 [4]): inactive | Activity (A549 [5]): inactive | Activity (A549 [6]): inactive | Activity (A549 [7]): inactive | Activity (A549 [8]): inactive | Activity (A549 [9]): inactive | Activity (NCI-H1299 [10]): inactive | Activity (NCI-H1299 [11]): inactive | Activity (NCI-H1299 [12]): inactive | Activity (NCI-H1299 [13]): inactive | Activity (NCI-H1299 [14]): inactive | Activity (MDA-MB-468 [15]): inactive | Activity (MDA-MB-468 [16]): inactive | Activity (MDA-MB-468 [17]): inactive | Activity (MDA-MB-468 [18]): inactive | Activity (MDA-MB-468 [19]): inactive | Activity (A549 [20]): inactive | Activity (NCI-H1299 [21]): inactive | Activity (MDA-MB-468 [22]): inactive

CCN(c1cc(-c2ccc(CN3CCN(CCCCCOc4cccc5c4C(=O)N(C4CCC(=O)NC4=O)C5=O)CC3)cc2)cc(C(=O)NCc2c(C)cc(C)[nH]c2=O)c1C)C1CCOCC1 (configuration not stated)
IC50 [2]: 4.5 nM

CCN(c1cc(-c2ccc(CN3CCN(CCCCCCCOc4cccc5c4C(=O)N(C4CCC(=O)NC4=O)C5=O)CC3)cc2)cc(C(=O)NCc2c(C)cc(C)n(C)c2=O)c1C)C1CCOCC1 (configuration not stated)
IC50 [2]: 23.3 nM | Activity [23]: inactive | Activity [24]: inactive | Activity [25]: inactive | Activity [26]: inactive

CC[C@H](C)n1cc(C)c2c(C(=O)NCc3c(C)cc(C)[nH]c3=O)cc(-c3ccc(N4CCN(CCCCCCCOc5cccc6c5C(=O)N(C5CCC(=O)NC5=O)C6=O)CC4)nc3)cc21 (some centres not stated)
IC50 [2]: 6.3 nM

CCN(c1cc(-c2ccc(CN3CCN(CCCCCCCCCCCOc4cccc5c4C(=O)N(C4CCC(=O)NC4=O)C5=O)CC3)cc2)cc(C(=O)NCc2c(C)cc(C)[nH]c2=O)c1C)C1CCOCC1 (configuration not stated)
Activity [1]: Active | IC50 [2]: 30 nM
